Data on one compound can be found in ChEMBL document CHEMBL5715941, “AZD1152, a selective inhibitor of Aurora B kinase, inhibits human tumor xenograft growth by inducing apoptosis” (Clin Cancer Res, 2007).

Activity calls are given as the source filed them. No cut-off for these calls is given here.

In general, inhibition in vivo refers to the percentage by which the read-out fell short of the control.

The subject of test [1] is SW-620. The test can be described thus: Antitumor activity against human SW620 cells xenografted in nude athymic rat assessed as atrophy in bone marrow at 25 mg/kg/day, iv for 4 consecutive days and measured on 5 day by H&E staining based immunohistochemistry analysis. The format is functional, organism-based. The method, boiled down: (§1)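 Nude rats bearing SW620 tumors were dosed i.v. with AZD1152 at 25 mg/kg/d or with vehicle on days 1-4. Subgroups (n = 3) were killed at set days. Tumor and bone marrow sections were H&E-stained and examined histologically.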
(In general: Xenograft models place foreign cells or tissue in a host animal.)

In test [2] the test system is SW-620. The experiment in a line: Antitumor activity against human SW620 cells xenografted in Swiss nude mouse assessed as increase in large multinucleated cells at 70 mg/kg/day, sc over 48 hrs by H&E staining method. The format is functional, organism-based. An outline of the steps:
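Male nude mice bearing SW620 tumors (n = 4/group) had 48-h s.c. mini-pump infusion of AZD1152 (70 mg/kg/d) or vehicle. Excised tumor sections were stained with H&E, or immunostained for PhH3 Ser10 with rabbit polyclonal antibody, HRP-polymer detection and hematoxylin counterstain.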

The test system of test [3] is SW-620. The test can be described thus: Antitumor activity against human SW620 cells xenografted in nude athymic rat assessed as proportion of polyploid DNA content in tumor cells at 25 mg/kg/day, iv for 1 to 5 consecutive days by flow cytometry analysis relative to control. The format is functional. The note with it: time 1-5 day. The method, boiled down:
(§2)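 Nude rats with SW620 xenografts (0.5-1 cm3) were given vehicle or AZD1152 at 25 mg/kg/d as an i.v. bolus once daily on days 1-4. Subgroups (n = 3) were killed on days 0, 5, 9, 12, 16 and 19. Disaggregated tumors were analyzed by flow cytometry for PhH3 (% of control) and for 4N and >4N DNA (fold over control).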

The subject of test [4] is SW-620. The experiment in a line: Antitumor activity against human SW620 cells xenografted in nude athymic rat assessed as high degree of pleomorphism at 25 mg/kg/day, iv for 4 consecutive days and measured on 5 day by H&E staining based immunohistochemistry analysis. It counts as functional, organism-based. An outline of the steps: as §1
Test [5] concerns SW-620. The test can be described thus: Antitumor activity against human SW620 cells xenografted in nude athymic rat assessed as tumor growth inhibition at 25 mg/kg/day, iv for 4 consecutive days and measured at 8 day relative to control. It counts as functional. As to conditions: SW-620, 192 h. An outline of the steps:
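Male nude rats with established SW620 xenografts, randomized at 0.5-1 cm3, received vehicle or AZD1152 (25 mg/kg, in Tris pH 9) as a once-daily i.v. bolus for 4 consecutive days. Tumor volume was measured by caliper (n = 10); growth inhibition relative to vehicle.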

Test [6] relates to SW-620. The experiment in a line: Antitumor activity against human SW620 cells xenografted in immunodeficient Swiss athymic mouse assessed as inhibition of tumor volume at 25 mg/kg/day, sc for 48 hrs on days 7 to 9 and measured on day 23 relative to control. It counts as functional. The note with it: SW-620, 408 h, time 17 day. An outline of the steps: (§3)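 Male Swiss athymic nude mice, 8-12 wk; tumor cells (1×10^6-1×10^7, 50:50 Matrigel) implanted s.c. on flank. Randomized (n = 8-11) at 0.2-0.5 cm3. AZD1152 in Tris buffer pH 9, or vehicle (0.3 mol/L Tris), by 48-h s.c. osmotic mini-pump infusion (two 24-h pumps in sequence). Caliper volumes up to 3×/week; growth inhibition from change in control vs treated volume; one-tailed t test.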

In test [7] the test system is SW-620. The experiment in a line: Antitumor activity against human SW620 cells xenografted in immunodeficient Swiss athymic mouse assessed as inhibition of tumor volume at 25 mg/kg/day, ip for 4 days on days 6 to 9 and measured on day 24 relative to control. As to conditions: SW-620, 456 h, time 19 day. It counts as functional. The method, boiled down:
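Male Swiss nude mice bearing s.c. flank SW620 xenografts (cells in Matrigel), randomized (n = 8-11) at 0.2-0.3 cm3. AZD1152 in Tris buffer pH 9, or vehicle, given as a once-daily i.v. or i.p. bolus. Caliper volumes up to 3×/week; inhibition from change in control vs treated volume; one-tailed t test.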

For test [8], the system named is SW-620. The test can be described thus: Antitumor activity against human SW620 cells xenografted in nude athymic rat assessed as myelosuppression at 25 mg/kg/day, iv for 4 consecutive days by flow cytometric analysis. It counts as functional, organism-based. As to conditions: time 4.0 day.
Test [9] deals with A549. The experiment in a line: Antitumor activity against human A549 cells xenografted in immunodeficient Swiss athymic mouse assessed as inhibition of tumor volume at 25 mg/kg/day, sc for 48 hrs on days 13 to 15 and measured on day 29 relative to control. The note with it: A549, 408 h, time 17 day. It counts as functional. The method, boiled down: as §3
Test [10] deals with SW-620. The experiment in a line: Antitumor activity against human SW620 cells xenografted in nude athymic rat assessed as normal appearance in bone marrow at 25 mg/kg/day, iv for 4 consecutive days and measured on 9 day by H&E staining based immunohistochemistry analysis. It counts as functional, organism-based. An outline of the steps:
as §1

Test [11] relates to SW-620. The experiment in a line: Antitumor activity against human SW620 cells xenografted in nude athymic rat assessed as most affect in leukocyte population at 25 mg/kg/day, iv for 4 consecutive days by flow cytometric analysis. It counts as functional, organism-based. As to conditions: time 4.0 day.
Test [12] deals with SW-620. The experiment in a line: Antitumor activity against human SW620 cells xenografted in Swiss nude mouse assessed as inhibition in PhH3 level at 10 to 150 mg/kg/day, sc measured over 48 hrs by flow cytometry analysis relative to control. It counts as functional. The note with it: dose 10-150 mg/kg/day. An outline of the steps: (§4)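 Male nude mice with palpable s.c. SW620 tumors (n = 4/group) received AZD1152 (0.5-150 mg/kg/d) or vehicle by constant 48-h s.c. mini-pump infusion. Tumors were then excised, fixed and disaggregated. Flow cytometry with propidium iodide gave DNA content (2N, 4N, >4N), and rabbit anti-PhH3 with fluorescein anti-rabbit IgG gave PhH3-positive cells (%).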

Test [13] concerns SW-620. The experiment in a line: Antitumor activity against human SW620 cells xenografted in Swiss nude mouse assessed as accumulation in proportion of 2N DNA content at 70 mg/kg/day, sc over 48 hrs by flow cytometry analysis relative to control. The format is functional. The method, boiled down: as §4
In test [14] the test system is A549. The test can be described thus: Antitumor activity against human A549 cells xenografted in immunodeficient Swiss athymic mouse assessed as maximum inhibition of tumor volume at 25 mg/kg/day, sc for 48 hrs on days 13 to 15 and measured on day 15 relative to control. It counts as functional. As to conditions: A549, 72 h, time 3 day. The method, boiled down: as §3

Test [15] has as its system SW-620. The test can be described thus: Antitumor activity against human SW620 cells xenografted in nude athymic rat assessed as suppression in PhH3 at 25 mg/kg/day, iv for 4 consecutive days and measured during dosing period (days 1 to 4) by flow cytometry analysis relative to control. The note with it: time 1 to 4 day.
The test system of another test is COLO 205. The test can be described thus: Antitumor activity against human COLO 205 cells xenografted in immunodeficient Swiss athymic mouse assessed as inhibition of tumor volume at 150 mg/kg/day, sc for 48 hrs on days 5 to 7 and measured on day 21 relative to control. As to conditions: COLO 205, 408 h, time 17 day. The format is functional. An outline of the steps: as §3

Test [16] concerns SW-620. The test can be described thus: Antitumor activity against human SW620 cells xenografted in nude athymic rat assessed as proportion of 4N DNA content in tumor cells at 25 mg/kg/day, iv for 1 to 5 consecutive days by flow cytometry analysis relative to control. As to conditions: time 1-5 day. The format is functional. An outline of the steps:
as §2

In test [17] the test system is A549. The experiment in a line: Antitumor activity against human A549 cells xenografted in immunodeficient Swiss athymic mouse assessed as inhibition of tumor volume at 150 mg/kg/day, sc for 48 hrs on days 13 to 15 and measured on day 29 relative to control. The format is functional. As to conditions: A549, 408 h, time 17 day. The method, boiled down:
as §3

The test system of test [18] is SW-620. The experiment in a line: Antitumor activity against human SW620 cells xenografted in nude athymic rat assessed as larger multinucleated tumor cells at 25 mg/kg/day, iv for 4 consecutive days and measured on 9 day by H&E staining based immunohistochemistry analysis. The format is functional, organism-based. An outline of the steps:
as §1

Regarding `CCN(CCCOc1ccc2c(Nc3cc(CC(=O)Nc4cccc(F)c4)[nH]n3)ncnc2c1)CCOP(=O)(O)O` [BARASERTIB], the outcome in the test on SW-620 [1], in the test with SW-620 [2], in the test on SW-620 [4], in the test on SW-620 [8], with SW-620 [11] and with SW-620 [18] was Active. The Activity in the test on SW-620 [3] was 67%; in the test on SW-620 [13] it was 35%; in the test on SW-620 [15], around 40%; in the test with SW-620 [16] it was 60%. The inhibition in vivo at 25 mg/kg/day with SW-620 [5] was 93%; with SW-620 [6] it was 49%; with SW-620 [7], 54%; in the test on A549 [9] it was 36%; with A549 [14] it was 74%. Also, the outcome in the test with SW-620 [10] was inactive. The “inhibition (INH)” value in the test on SW-620 [12] came to 77%. The results for the inhibition in vivo at 150 mg/kg/day in the test with COLO 205 and with A549 [17] were 94% and 69%, respectively.
